Source: ChEMBL document CHEMBL1138570, “2-Acylhydrazino-5-arylpyrrole derivatives: synthesis and antifungal activity evaluation” (Eur J Med Chem, 2009)
Values after ≈ are worked out from the molar mass of the structure shown.

How the values were obtained:
Assay type in all cases: functional
Pichia kudriavzevii [1] = experiment: Antimicrobial activity against Candida krusei after 72 hrs by broth microdilution method
Outline: (§1)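 MFC: after MIC reading, a sample from each well was plated on Sabouraud dextrose agar and incubated 72 h at 35 °C. MFC was taken as the minimum concentration killing >99% of the original inoculum. The MIC step was NCCLS broth microdilution in MOPS-buffered RPMI 1640 (pH 7.0), with 2 ×10⁴ cells/mL, overnight at 35 °C.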

Candida parapsilosis [2] = experiment: Antimicrobial activity against Candida parapsilosis by broth microdilution method; details: Lodderomyces parapsilosis
Outline: (§2)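 MIC by NCCLS broth microdilution. Medium was RPMI 1640 with L-glutamine, buffered with 0.165 M MOPS at pH 7.0. Twofold drug dilutions ran 0.008–200 mg/L. Inoculum was set spectrophotometrically to 10⁶ CFU/mL, then diluted in medium to 2 ×10⁴ cells/mL. Plates were incubated overnight at 35 °C in humid air, agitated, and read visually and at 450 nm.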

Candida albicans [3] = experiment: Antimicrobial activity against Candida albicans ATCC 10231 after 72 hrs by broth microdilution method; details: ATCC 10231, 72 h; outline: as §1
Candida parapsilosis [4] = experiment: Antimicrobial activity against Candida parapsilosis after 72 hrs by broth microdilution method; details: Lodderomyces parapsilosis; outline: as §1
Candida albicans [5] = experiment: Antimicrobial activity against Candida albicans ATCC 10231 by broth microdilution method; outline: as §2
Pichia kudriavzevii [6] = experiment: Antimicrobial activity against Candida krusei by broth microdilution method; outline: as §2
Nakaseomyces glabratus [7] = experiment: Antimicrobial activity against Candida glabrata by broth microdilution method; outline: as §2
Nakaseomyces glabratus [8] = experiment: Antimicrobial activity against Candida glabrata after 72 hrs by broth microdilution method; outline: as §1

Row | SMILES | MIC (Candida parapsilosis [2]) [µg/mL] | MIC (Candida albicans [5]) [µg/mL] | MIC (Pichia kudriavzevii [6]) [µg/mL] | MIC (Nakaseomyces glabratus [7]) [µg/mL] | MFC (Pichia kudriavzevii [1]) [µg/mL] | MFC (Candida albicans [3]) [µg/mL] | MFC (Candida parapsilosis [4]) [µg/mL] | MFC (Nakaseomyces glabratus [8]) [µg/mL]
1 | CCOC(=O)c1cc(-c2ccc(C)cc2)[nH]c1NNC(=O)C(C)C | 25 (≈ 75.9 µM) | 6.25 (≈ 19 µM) | 25 (≈ 75.9 µM) | > 100 | 100 (≈ 304 µM) | 12.5 (≈ 37.9 µM) | > 100 | > 100
2 | CCCC(=O)NNc1[nH]c(-c2ccc(Cl)cc2)cc1C(=O)OCC | > 100 | > 100 | > 100 | > 100 | > 100 | > 100 | > 100 | > 100
3 | CCOC(=O)c1cc(-c2ccc(C)cc2)[nH]c1NNC(C)=O | 50 (≈ 166 µM) | > 100 | 100 (≈ 332 µM) | > 100 | > 100 | > 100 | 50 (≈ 166 µM) | > 100
4 | CCCC(=O)NNc1[nH]c(-c2ccccc2)cc1C(=O)OCC | 100 (≈ 317 µM) | 12.5 (≈ 39.6 µM) | > 100 | > 100 | > 100 | 12.5 (≈ 39.6 µM) | > 100 | > 100
5 | CCOC(=O)c1cc(-c2ccccc2)[nH]c1NNC(=O)C(C)C | 25 (≈ 79.3 µM) | > 100 | > 100 | 6.25 (≈ 19.8 µM) | > 100 | > 100 | 100 (≈ 317 µM) | 12.5 (≈ 39.6 µM)
6 | COc1ccc(-c2cc(C#N)c(NNC(=O)C(C)C)[nH]2)cc1 | 25 (≈ 83.8 µM) | 3.12 (≈ 10.5 µM) | 50 (≈ 168 µM) | 50 (≈ 168 µM) | > 100 | 3.12 (≈ 10.5 µM) | > 100 | > 100
7 | CCOC(=O)NNc1[nH]c(-c2ccc(OC)cc2)cc1C(=O)OC | 25 (≈ 75 µM) | 3.12 (≈ 9.36 µM) | 50 (≈ 150 µM) | 12.5 (≈ 37.5 µM) | > 100 | 6.25 (≈ 18.7 µM) | > 100 | 50 (≈ 150 µM)
8 | CCOC(=O)c1cc(-c2ccc(C)cc2)[nH]c1NNC(=O)Cc1ccc(OC)cc1 | 100 (≈ 245 µM) | > 100 | 100 (≈ 245 µM) | > 100 | > 100 | > 100 | > 100 | > 100
9 | CCCC(=O)NNc1[nH]c(-c2ccc(C)cc2)cc1C(=O)OCC | 25 (≈ 75.9 µM) | > 100 | > 100 | > 100 | > 100 | > 100 | > 100 | > 100

The next compounds have a lower MIC (Candida parapsilosis [2]) than those just listed; values first:

Row | MIC (Candida parapsilosis [2]) [µg/mL] | MIC (Candida albicans [5]) [µg/mL] | MIC (Pichia kudriavzevii [6]) [µg/mL] | MIC (Nakaseomyces glabratus [7]) [µg/mL] | SMILES | MFC (Pichia kudriavzevii [1]) [µg/mL] | MFC (Candida albicans [3]) [µg/mL] | MFC (Candida parapsilosis [4]) [µg/mL] | MFC (Nakaseomyces glabratus [8]) [µg/mL]
10 | 12.5 (≈ 37.7 µM) | 3.12 (≈ 9.42 µM) | 25 (≈ 75.4 µM) | 6.25 (≈ 18.9 µM) | CCOC(=O)c1cc(-c2ccc(OC)cc2)[nH]c1NNC(=O)CC | 100 (≈ 302 µM) | 12.5 (≈ 37.7 µM) | 25 (≈ 75.4 µM) | 12.5 (≈ 37.7 µM)
11 | 12.5 (≈ 38.8 µM) | > 100 | 25 (≈ 77.7 µM) | > 100 | CCOC(=O)c1cc(-c2ccc(Cl)cc2)[nH]c1NNC(C)=O | 50 (≈ 155 µM) | > 100 | 25 (≈ 77.7 µM) | > 100
12 | 6.25 (≈ 20.7 µM) | 3.12 (≈ 10.4 µM) | 12.5 (≈ 41.5 µM) | 6.25 (≈ 20.7 µM) | CCOC(=O)c1cc(-c2ccccc2)[nH]c1NNC(=O)CC | 25 (≈ 83 µM) | 12.5 (≈ 41.5 µM) | 25 (≈ 83 µM) | 12.5 (≈ 41.5 µM)
13 | 6.25 (≈ 19.9 µM) | 3.12 (≈ 9.93 µM) | 3.12 (≈ 9.93 µM) | 6.25 (≈ 19.9 µM) | COCCC(=O)NNc1[nH]c(-c2ccc(OC)cc2)cc1C#N | 6.25 (≈ 19.9 µM) | 6.25 (≈ 19.9 µM) | 12.5 (≈ 39.8 µM) | 12.5 (≈ 39.8 µM)
14 | 6.25 (≈ 18 µM) | 3.12 (≈ 8.98 µM) | 12.5 (≈ 36 µM) | 6.25 (≈ 18 µM) | CCOC(=O)NNc1[nH]c(-c2ccc(OC)cc2)cc1C(=O)OCC | 100 (≈ 288 µM) | 3.12 (≈ 8.98 µM) | 25 (≈ 72 µM) | 25 (≈ 72 µM)
15 | 6.25 (≈ 22.9 µM) | 3.12 (≈ 11.4 µM) | 12.5 (≈ 45.7 µM) | 6.25 (≈ 22.9 µM) | COC(=O)c1cc(-c2ccccc2)[nH]c1NNC(C)=O | 12.5 (≈ 45.7 µM) | 6.25 (≈ 22.9 µM) | 25 (≈ 91.5 µM) | 25 (≈ 91.5 µM)
16 | 6.25 (≈ 23.1 µM) | 6.25 (≈ 23.1 µM) | 6.25 (≈ 23.1 µM) | 25 (≈ 92.5 µM) | COCC(=O)NNc1[nH]c(-c2ccccc2)cc1C#N | 25 (≈ 92.5 µM) | 6.25 (≈ 23.1 µM) | 6.25 (≈ 23.1 µM) | 50 (≈ 185 µM)
17 | 3.12 (≈ 12.3 µM) | 3.12 (≈ 12.3 µM) | 1.56 (≈ 6.13 µM) | 3.12 (≈ 12.3 µM) | CCC(=O)NNc1[nH]c(-c2ccccc2)cc1C#N | 12.5 (≈ 49.2 µM) | 6.25 (≈ 24.6 µM) | 12.5 (≈ 49.2 µM) | 12.5 (≈ 49.2 µM)
18 | 3.12 (≈ 13 µM) | 3.12 (≈ 13 µM) | 3.12 (≈ 13 µM) | 6.25 (≈ 26 µM) | CC(=O)NNc1[nH]c(-c2ccccc2)cc1C#N | 6.25 (≈ 26 µM) | 3.12 (≈ 13 µM) | 12.5 (≈ 52 µM) | 12.5 (≈ 52 µM)
